Data taken from ChEMBL document CHEMBL5712072, “Epigenetic targeting of Hedgehog pathway transcriptional output through BET bromodomain inhibition” (Nat Med, 2014).
Calls of active or inactive are those of the source. The rule behind the calls is not given here.

Columns and labels:
[1] = tested on: Basal cell carcinoma cell (Mus musculus); test: Antitumor activity in mouse basal cell carcinoma allografted in mouse assessed as reduction in tumor growth at 100 mg/kg/day, ip
Medulloblastoma cell [2] = test: Induction of apoptosis in mouse wildtype SMO expressing medulloblastoma cells assessed as necrotic cells by annexin-V/PI staining based flow cytometric analysis (reference value: 22%)
Medulloblastoma cell [3] = test: Induction of apoptosis in mouse wildtype SMO expressing medulloblastoma cells assessed as late apoptotic cells by annexin-V/PI staining based flow cytometric analysis (reference value: 2.5%)
[4] = target: Bromodomain-containing protein 4 (Mus musculus) (UniProt Q9ESU6); test: Inhibition of BRD4 in mouse Hh-Light2 cells assessed as inhibition in Gli1 protein level by immunoblot analysis
[5] = target: Bromodomain-containing protein 4 (Mus musculus) (UniProt Q9ESU6); test: Inhibition of BRD4 in mouse Hh-Light2 cells assessed as Gli1 mRNA level by qRT-PCR analysis
Medulloblastoma cell [6] = test: Induction of apoptosis in human wildtype SMO expressing medulloblastoma cells assessed as early apoptotic cells by annexin-V/PI staining based flow cytometric analysis (reference value: 0.59%); format: functional
MEF [7] = test: Downregulation of Gli1 protein expression in Sufu-/- MEF cells by immunoblot analysis; format: functional, cell-based; conditions: Mus musculus
Procedure, shortened: (§1)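 Sufu−/− MEFs exposed to DMSO or 1 uM of JQ1, GDC-0449, LDE225 or SANT-1; RIPA lysis 30min on ice, cleared 13000rpm 15min 4°C; SDS-PAGE immunoblot with anti-GLI1, β-tubulin as loading control.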

Medulloblastoma cell [8] = test: Antiproliferative activity against in […] medulloblastoma cells expressing SmoWT-MB cells from mouse assessed as cell proliferation by EdU analysis; format: functional, cell-based
Procedure, shortened: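 SmoWT-MB cells given 0.1uM GDC-0449 or LDE225 (or JQ1 1 uM); 10uM EdU added for final 6-8hrs; EdU+ cells detected by Click-iT flow cytometry or imaging, DAPI counterstain; proliferation index = EdU+/DAPI+ cells; group means ± SD.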

Medulloblastoma cell [9] = test: Induction of apoptosis in human wildtype SMO expressing medulloblastoma cells assessed as viable cells by annexin-V/PI staining based flow cytometric analysis (reference value: 74.9%); format: functional
MEF [10] = test: Downregulation of Gli transcription in Sufu-/- MEF cells by immunoblot analysis; format: functional, cell-based; conditions: Mus musculus
Procedure, shortened: as §1

[11] = target: Zinc finger protein GLI2 (Homo sapiens) (UniProt P10070); test: Inhibition of human GLI2 expressed in Hh-Light2 cells assessed as reduction in Gli1 mRNA expression level by qRT-PCR analysis; format: cell-based
Zinc finger protein GLI2 (Homo sapiens), sequence (P10070 whole entry, the tested form may be a part): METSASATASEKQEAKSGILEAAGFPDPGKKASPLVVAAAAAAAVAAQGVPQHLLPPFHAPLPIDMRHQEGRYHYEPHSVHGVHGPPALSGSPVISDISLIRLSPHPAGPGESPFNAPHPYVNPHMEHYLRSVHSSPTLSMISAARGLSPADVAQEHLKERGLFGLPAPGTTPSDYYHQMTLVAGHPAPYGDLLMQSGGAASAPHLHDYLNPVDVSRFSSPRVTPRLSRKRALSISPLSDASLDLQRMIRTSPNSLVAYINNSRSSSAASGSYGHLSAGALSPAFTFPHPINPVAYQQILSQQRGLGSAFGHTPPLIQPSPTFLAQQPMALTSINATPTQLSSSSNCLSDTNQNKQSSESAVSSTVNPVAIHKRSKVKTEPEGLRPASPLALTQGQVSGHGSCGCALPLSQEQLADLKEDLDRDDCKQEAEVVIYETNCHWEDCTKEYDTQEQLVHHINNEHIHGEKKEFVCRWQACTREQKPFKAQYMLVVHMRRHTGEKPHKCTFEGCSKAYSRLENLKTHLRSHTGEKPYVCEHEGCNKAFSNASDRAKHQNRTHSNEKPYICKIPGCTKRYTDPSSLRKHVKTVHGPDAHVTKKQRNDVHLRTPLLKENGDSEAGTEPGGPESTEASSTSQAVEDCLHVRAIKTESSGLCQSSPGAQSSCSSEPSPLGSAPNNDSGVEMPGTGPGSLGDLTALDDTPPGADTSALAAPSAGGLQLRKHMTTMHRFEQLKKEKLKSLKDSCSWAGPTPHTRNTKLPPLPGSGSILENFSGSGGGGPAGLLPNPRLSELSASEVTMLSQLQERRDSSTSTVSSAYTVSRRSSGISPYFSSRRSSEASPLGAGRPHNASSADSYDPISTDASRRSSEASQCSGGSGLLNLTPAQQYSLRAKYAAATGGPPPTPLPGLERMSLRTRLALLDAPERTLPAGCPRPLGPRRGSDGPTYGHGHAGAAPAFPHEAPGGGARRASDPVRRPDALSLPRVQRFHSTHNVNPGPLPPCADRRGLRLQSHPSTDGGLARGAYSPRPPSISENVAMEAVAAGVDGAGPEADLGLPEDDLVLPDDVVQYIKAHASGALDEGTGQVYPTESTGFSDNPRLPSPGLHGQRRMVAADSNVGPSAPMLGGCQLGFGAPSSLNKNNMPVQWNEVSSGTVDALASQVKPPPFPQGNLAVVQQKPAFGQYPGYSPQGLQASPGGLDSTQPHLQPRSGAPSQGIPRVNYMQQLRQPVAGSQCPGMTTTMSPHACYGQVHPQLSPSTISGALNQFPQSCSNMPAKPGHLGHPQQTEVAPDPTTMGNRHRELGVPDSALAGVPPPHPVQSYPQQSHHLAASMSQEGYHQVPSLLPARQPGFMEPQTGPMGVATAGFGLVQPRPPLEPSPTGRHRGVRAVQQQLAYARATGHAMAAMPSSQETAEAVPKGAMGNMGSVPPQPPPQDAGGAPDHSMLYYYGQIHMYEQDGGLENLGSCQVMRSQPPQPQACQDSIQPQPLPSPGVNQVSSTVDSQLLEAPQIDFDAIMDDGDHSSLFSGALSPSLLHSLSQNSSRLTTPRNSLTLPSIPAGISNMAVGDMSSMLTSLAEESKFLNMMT
Procedure, shortened: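 Hh-Light2 cells transiently transfected (Turbofect) with full-length murine HA-Gli2-FL or N-terminally truncated human Myc-GLI2-DN; drugs (1 uM JQ1, GDC-0449, LDE225 or SANT-1) added 24hr post-transfection; Gli1 mRNA by SYBR Green qRT-PCR; mean of triplicates ± SD.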

Medulloblastoma cell [12] = test: Antitumor activity in […] medulloblastoma cells expressing SmoD477G mutant xenografted in NSG mouse assessed as decrease in tumor growth at 50 mg/kg/day, ip; format: functional, organism-based
Procedure, shortened: (§2)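 SmoWT-MB or SmoD477G-MB cells, 2x10e6 per flank, injected into both flanks of 4-6 week old NSG mice. After engraftment mice were randomized to vehicle, JQ1 50 mg/kg IP qd or GDC-0449 100 mg/kg PO qd until euthanasia was required. Tumor growth was measured by caliper; data are group means ± S.E.M.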

Medulloblastoma cell [13] = test: Downregulation of Smo mRMA expression in […] Medulloblastoma cell expressing wildtype SMO at 1 microM by qRT-PCR analysis; format: functional, cell-based
Procedure, shortened: (§3)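 SmoWT-MB cells were treated with JQ1 at 1 uM (GDC-0449 or LDE225 at 0.1 uM as comparators). Gli1, Gli2, Smo, Sufu and Brd4 mRNA were measured by SYBR Green quantitative RT-PCR. Values are mean of triplicates ± SD.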

MEF [14] = test: Downregulation of BRD4 mRNA level in Sufu-/- MEF cells by qRT-PCR analysis; format: functional, cell-based; conditions: Mus musculus
Hh-Light2 [15] = test: Upregulation of Ptch1 mRNA level in […] Hh-Light2 cells at 1 microM by qRT-PCR analysis; format: functional, cell-based
Procedure, shortened: (§4)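 Hh-Light2 (mouse 3T3 Gli-luciferase reporter line) cells were stimulated with Shh-N conditioned medium or SAG, alone or with JQ1 1 uM. Gli1, Gli2, Ptch1, Sufu, Smo and Brd4 mRNA were measured by SYBR Green qRT-PCR. Values are mean of triplicates ± SD.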

Hh-Light2 [16] = test: Upregulation of Gli1 mRNA level in […] Hh-Light2 cells at 1 microM by qRT-PCR analysis; format: functional, cell-based
Procedure, shortened: as §4

Hh-Light2 [17] = test: Upregulation of Ptch1 mRNA level in […] Hh-Light2 cells transfected with full length murine Gli2 by RT-PCR analysis; format: functional, cell-based; conditions: dose 1.0 µM
Procedure, shortened: (§5)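 Hh-Light2 cells were transiently transfected with HA-Gli2-FL (murine) or Myc-GLI2-DN (N-terminally truncated human) and treated with drugs 24 h post-transfection. Ptch1 mRNA was measured by qRT-PCR. Values are mean of triplicates ± SD.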

Hh-Light2 [18] = test: Upregulation of Gli2 mRNA level in […] Hh-Light2 cells at 1 microM by qRT-PCR analysis; format: functional, cell-based
Procedure, shortened: as §4

MEF [19] = test: Downregulation of Gli2 transcription in Sufu-/- MEF cells at 1 microM by […] analysis; format: functional, cell-based; conditions: Mus musculus
Hh-Light2 [20] = test: Inhibition of full length murine Gli2 expressed in […] Hh-Light2 cells assessed as reduction in mRNA level at 1 microM by qRT-PCR analysis; format: cell-based; conditions: Mus musculus
Procedure, shortened: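 Hh-Light2 cells were transiently transfected with HA-Gli2-FL using Turbofect and treated 24 h later with 1 uM JQ1, GDC-0449, LDE225 or SANT-1. Gli1 mRNA was measured by qRT-PCR. Values are mean of triplicates ± SD.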

Med1 [21] = test: Induction of cell cycle arrest in […] Med1 cells assessed as decreased accumulation of cells in S phase by PI staining based FACS analysis; format: functional
Procedure, shortened: (§6)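 Med1-MB cells were treated with JQ1, fixed in 70% ethanol for 30 min at 4 °C, and stained with PI plus RNase A at 37 °C for 45 min. Cells were filtered through 70 um mesh, and cell-cycle distribution was read by FACS.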

[22] = Cytotoxicity in Ptch-mutated human Med1 cells expressing wildtype SMO by CellTiter-Glo analysis; format: functional, cell-based
[23] = Toxicity in NSG mouse xenografted with Med1 cells assessed as survival of mouse at 50 mg/kg/day, ip; format: organism-based; conditions: in vivo
Procedure, shortened: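 Med1-MB cells carrying luciferase, 0.5x10e6, were injected into the cerebellum of NSG mice. After engraftment was confirmed, mice were randomized to JQ1 50 mg/kg IP daily or vehicle until euthanasia was required, and survival was recorded.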

[24] = Induction of apoptosis in human Med1 cells assessed as viable cells by annexin-V/PI staining based flow cytometric analysis (reference value: 96.4%); format: functional, Medulloblastoma cell
Medulloblastoma cell [25] = test: Cytotoxicity in Ptch-mutated in […] medulloblastoma cells expressing wildtype SMO by CellTiter-Glo analysis; format: functional, cell-based
Hh-Light2 [26] = test: Downregulation of Brd4 mRNA level in […] Hh-Light2 cells at 1 microM by qRT-PCR analysis; format: functional, cell-based
Procedure, shortened: as §4

[27] = Induction of apoptosis in human Med1 cells assessed as necrotic cells by annexin-V/PI staining based flow cytometric analysis (reference value: 1.87%); format: functional, Medulloblastoma cell
MEF [28] = test: Downregulation of Gli1 mRNA level in Sufu-/- MEF cells at 1 microM by qRT-PCR analysis; format: functional, cell-based; conditions: Mus musculus
Procedure, shortened: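 Sufu−/− MEFs were treated with DMSO or inhibitors at 1 uM, and Gli1/Gli2 mRNA was measured by SYBR Green qRT-PCR (mean of triplicates ± SD). A time course with JQ1 1 uM included a 3 h point.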

Medulloblastoma cell [29] = test: Downregulation of sufu mRMA expression in […] Medulloblastoma cell expressing wildtype SMO at 1 microM by qRT-PCR analysis; format: functional, cell-based
Procedure, shortened: as §3

Danio rerio = organism: Danio rerio; test: Effect on heat shock treated transgenic zebra fish assessed as increase in eye diameter; format: functional, organism-based
Procedure, shortened: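 Tg(hsp70l:shha-EGFP)+/− x TL embryos were heat shocked at 38 °C for 15 min at the 8-somite stage, then placed directly in JQ1 (0.6 or 6.0 um) or DMSO. At […] embryos were sorted GFP+/− into fresh drug. Eye dorsal axis length was scored at 56 hpf, n=12 per group; Student's t-test.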

Med1 [30] = test: Downregulation of Gli1mRNA expression in […] Med1 cells at 1 microM by qRT-PCR analysis; format: functional, cell-based
Procedure, shortened: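 Med1-MB cells were treated with JQ1 1 uM, and Gli1 mRNA was measured by SYBR Green qRT-PCR. Values are mean of triplicates ± SD.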

Hh-Light2 [31] = test: Upregulation of Sufu mRNA level in […] Hh-Light2 cells at 1 microM by qRT-PCR analysis; format: functional, cell-based
Procedure, shortened: as §4

[32] = Induction of apoptosis in human Med1 cells assessed as early apoptotic cells by annexin-V/PI staining based flow cytometric analysis (reference value: 1.09%); format: functional, Medulloblastoma cell
Med1 [33] = test: Antitumor activity in […] Med1 cells xenografted in NSG mouse assessed as reduction in tumor growth at 50 mg/kg/day, ip; format: functional, organism-based
Procedure, shortened: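 Med1-MB cells carrying a lentiviral luciferase reporter, 2x10e6 injected into the flank of 4-6 week old NSG mice. After engraftment was confirmed, mice were randomized to JQ1 50 mg/kg IP daily or vehicle. Tumor growth was followed by IVIS imaging as average radiance; tumor size was also recorded at day 21 of treatment.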

Medulloblastoma cell [34] = test: Antiproliferation of […] Hh driven medulloblastoma cells […] by cell titre glo assay; format: functional, cell-based
[35] = Induction of apoptosis in human Med1 cells assessed as late apoptotic cells by annexin-V/PI staining based flow cytometric analysis (reference value: 0.60%); format: functional, Medulloblastoma cell
Medulloblastoma cell [36] = test: Antiproliferation of human Hh driven medulloblastoma cells by cell titre glo assay; format: functional, cell-based
Hh-Light2 [37] = test: Upregulation of Smo mRNA level in […] Hh-Light2 cells at 1 microM by qRT-PCR analysis; format: functional, cell-based
Procedure, shortened: as §4

Hh-Light2 [38] = test: Upregulation of Ptch1 mRNA level in […] Hh-Light2 cells transfected with […] GlI2 by RT-PCR analysis; format: functional, cell-based; conditions: dose 1.0 µM
Procedure, shortened: as §5

[39] = target: Bromodomain-containing protein 4 (Danio rerio) (UniProt F1R5H6); test: Inhibition of BRD4 in danio rerio assessed as decrease in GFP mRNA expression level by qRT-PCR analysis
Bromodomain-containing protein 4 (Danio rerio), sequence (F1R5H6 whole entry): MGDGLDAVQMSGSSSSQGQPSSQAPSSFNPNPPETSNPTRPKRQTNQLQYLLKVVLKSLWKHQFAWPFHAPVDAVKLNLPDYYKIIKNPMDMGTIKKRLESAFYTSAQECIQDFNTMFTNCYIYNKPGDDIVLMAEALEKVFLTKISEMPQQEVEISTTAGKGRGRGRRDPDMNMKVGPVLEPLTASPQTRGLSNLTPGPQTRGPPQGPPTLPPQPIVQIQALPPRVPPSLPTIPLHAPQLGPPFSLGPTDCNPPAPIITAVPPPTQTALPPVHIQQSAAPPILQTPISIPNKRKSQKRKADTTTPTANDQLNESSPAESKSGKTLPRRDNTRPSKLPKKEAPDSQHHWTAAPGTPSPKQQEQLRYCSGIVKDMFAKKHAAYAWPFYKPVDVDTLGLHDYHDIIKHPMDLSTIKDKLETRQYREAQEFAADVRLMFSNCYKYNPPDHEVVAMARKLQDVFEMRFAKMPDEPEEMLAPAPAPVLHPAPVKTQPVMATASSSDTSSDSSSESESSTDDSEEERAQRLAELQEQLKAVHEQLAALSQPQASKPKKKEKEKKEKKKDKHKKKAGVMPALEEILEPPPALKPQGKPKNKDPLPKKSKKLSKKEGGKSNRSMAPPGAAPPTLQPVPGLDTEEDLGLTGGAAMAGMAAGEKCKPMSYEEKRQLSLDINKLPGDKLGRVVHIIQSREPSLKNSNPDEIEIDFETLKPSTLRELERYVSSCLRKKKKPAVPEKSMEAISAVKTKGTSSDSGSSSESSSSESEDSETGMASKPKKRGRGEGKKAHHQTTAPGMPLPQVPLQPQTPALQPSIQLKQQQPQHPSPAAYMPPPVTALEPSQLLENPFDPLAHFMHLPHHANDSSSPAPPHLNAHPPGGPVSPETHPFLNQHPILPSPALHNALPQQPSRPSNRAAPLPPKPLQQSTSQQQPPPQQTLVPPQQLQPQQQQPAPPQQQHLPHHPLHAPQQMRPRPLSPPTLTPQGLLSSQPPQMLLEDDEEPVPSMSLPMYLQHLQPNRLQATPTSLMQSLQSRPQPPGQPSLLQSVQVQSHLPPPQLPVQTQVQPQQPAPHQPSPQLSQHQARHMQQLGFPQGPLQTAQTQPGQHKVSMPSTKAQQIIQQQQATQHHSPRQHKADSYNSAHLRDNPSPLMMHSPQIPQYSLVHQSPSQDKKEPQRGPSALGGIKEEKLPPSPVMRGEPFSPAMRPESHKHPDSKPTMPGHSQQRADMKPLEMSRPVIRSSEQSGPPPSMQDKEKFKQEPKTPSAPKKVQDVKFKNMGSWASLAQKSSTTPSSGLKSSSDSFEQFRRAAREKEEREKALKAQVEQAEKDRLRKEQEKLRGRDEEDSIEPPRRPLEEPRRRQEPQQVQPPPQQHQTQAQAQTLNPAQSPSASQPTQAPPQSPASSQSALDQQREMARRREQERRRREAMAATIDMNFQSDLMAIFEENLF

Medulloblastoma cell [40] = test: Downregulation of BRD4 mRMA expression in […] Medulloblastoma cell expressing wildtype SMO at 1 microM by qRT-PCR analysis; format: functional, cell-based
Procedure, shortened: as §3

Medulloblastoma cell [41] = test: Antitumor activity in […] medulloblastoma expressing wildtype SMO xenografted in NSG mouse assessed as reduction in tumor growth at 50 mg/kg/day, ip; format: functional, organism-based
Procedure, shortened: as §2

Med1 [42] = test: Induction of cell cycle arrest in […] Med1 cells assessed as increased accumulation of cells in G1 phase by PI staining based FACS analysis; format: functional
Procedure, shortened: as §6

CNCc1ccc(C)c(NC(=O)c2ccc(Nc3nc(-c4ccccc4)c4ccccc4n3)cc2)c1
Activity [1]: Active

Cc1c(C(=O)Nc2ccc(N3C[C@@H](C)O[C@@H](C)C3)nc2)cccc1-c1ccc(OC(F)(F)F)cc1 [SONIDEGIB]
Activity (Medulloblastoma cell [2]): 58.8%
Activity (Medulloblastoma cell [3]): 7.15%
inhibition [4]: Active
inhibition [5]: Active
Activity (Medulloblastoma cell [6]): 1.09%
Activity (MEF [7]): inactive
Activity (Medulloblastoma cell [8]): Active
Activity (Medulloblastoma cell [9]): 33%
Activity (MEF [10]): inactive
inhibition [11]: inactive

Cc1sc2c(c1C)C(c1ccc(Cl)cc1)=N[C@@H](CC(=O)OC(C)(C)C)c1nnc(C)n1-2
Activity (Medulloblastoma cell [12]): Active
Activity (Medulloblastoma cell [2]): 54.7%
Activity (Medulloblastoma cell [13]): Active
Activity (MEF [14]): inactive
Activity (Hh-Light2 [15]): Active
Activity (Hh-Light2 [16]): Active
Activity (Hh-Light2 [17]): inactive
Activity (Hh-Light2 [18]): Active
Activity (MEF [19]): Active
inhibition (Hh-Light2 [20]): Active
Activity (Medulloblastoma cell [3]): 5.44%
Activity (Med1 [21]): Active
IC50 [22]: ~50 nM
Activity [23]: Non-Toxic
Activity [24]: 87.9%
IC50 (Medulloblastoma cell [25]): ~50 nM
Activity (Hh-Light2 [26]): inactive
Activity [27]: 10.1%
Activity (MEF [28]): Active
Activity (Medulloblastoma cell [29]): Active
Activity (Medulloblastoma cell [6]): 0.64%
Activity (Danio rerio): Active
Activity (Med1 [30]): Active
Activity (Hh-Light2 [31]): inactive
Activity (Medulloblastoma cell [8]): Active
Activity [32]: 0.35%
Activity (Med1 [33]): Active
Activity (Medulloblastoma cell [34]): Active
Activity [35]: 1.61%
Activity (Medulloblastoma cell [36]): Active
Activity (Hh-Light2 [37]): Active
Activity (Medulloblastoma cell [9]): 39.2%
Activity (Hh-Light2 [38]): Active
inhibition [39]: Active
Activity (Medulloblastoma cell [40]): Active
Activity (Medulloblastoma cell [41]): Active
Activity (Med1 [42]): Active
